High-throughput results from PubChem BioAssay.
PABP FP inh = PABP-poly(A) binding inhibition; PABP-poly(A) RNA binding, fluorescence polarization; P11940; calls only at 35 µM; actives 1% (n = 290,000);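 note: calls also rest on retests at 20 µM and on dose response follow-up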
IMP-1 inhibitor = inhibitors of Pseudomonas aeruginosa IMP-1 metallo-beta-lactamase; purified IMP-1, nitrocefin hydrolysis, epi-absorbance fluorescence; inhibition, % at 5.6 µM; actives 0.45% (n = 290,000);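 active = inhibition above the mean plus 3 SD of all compounds in the same screening run, cut at about 4.5% in these data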
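System – purified recombinant IMP-1 beta-lactamase · Input – IMP-1 dispensed at 0.2 nM · Timing – 15 min preincubation plus 25 min reaction at 25 °C · Signal – Epi-absorbance fluorescence, 480 nm excitation, 530 nm emission · Measure – percent IMP-1 inhibition derived from blank-referenced optical density · Controls – Enzyme-plus-DMSO low control, enzyme-free DMSO high control · Replication – singlicate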
PABP1 MLLE inh = inhibitors of microRNA-mediated deadenylation, human PABP1 MLLE binding. P11940. GST-MLLE / FITC-PAM2 fluorescence polarization. inhibition, % at 20 µM. actives 0.36% (n = 360,000). AID 588489; in the data active = inhibition above about 35%, passing the limit was not always enough
eIF4H inh = inhibitors of RNA binding by human eIF4H | eIF4H fluorescence polarization binding assay | inhibition, % at 35 µM | actives 0.94% (n = 290,000) | Q15056;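 note: calls also rest on retests at 20 µM and on dose response follow-up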
VIM-2 inh = inhibitors of Pseudomonas aeruginosa VIM-2 metallo-beta-lactamase. purified VIM-2, nitrocefin hydrolysis, epi-absorbance fluorescence. inhibition, % at 5.6 µM. actives 0.89% (n = 290,000);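 active = inhibition above the mean of all tested compounds plus 3 SD, cutoff set per screening run, cut at about 7.5% in these data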;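 note: red hydrolysis product quenches plate fluorescence so inhibitors raise well fluorescence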
Each line names hits and unclear results; the compound was inactive in the other large screens. An excerpt weighted towards active compounds, which were near 2.2% of everything screened. Unless noted, the rule behind the calls is not given here.

O=C1NC(=S)N(C(=O)c2ccc(F)cc2)/C1=C/c1ccccc1	PABP FP inh active, eIF4H inh 72
O=C(Nc1c(-c2ccccc2)nc2ccc(Cl)cn12)c1cccs1	PABP FP inh active, eIF4H inh 50.6
CCOC(=O)c1sc(-c2ccc(C(F)(F)F)cc2)nc1O	IMP-1 inhibitor 4.9
O=C1c2cccnc2C(=O)N1CO	none
Cc1cc(C(=O)C(C)OC(=O)C2=NNC(=O)CC2)c(C)n1-c1ccc(OC(F)F)cc1 (stereo not drawn)	IMP-1 inhibitor 5.2
CCCCNC(=S)N(C)/N=C/c1c(C)[nH]c2ccccc12	eIF4H inh 50
COc1ccccc1CNC(=O)COC(=O)c1cc(-c2ccco2)nc2ccccc12	PABP FP inh active, eIF4H inh 90
COc1cc(NC(=O)c2ccc(NC3=NC4CS(=O)(=O)CC4S3)cc2)cc(OC)c1OC (stereo not drawn)	none
CN(/N=C/c1ccncc1)C1=NS(=O)(=O)c2ccccc21	VIM-2 inh 9.9
CCCCC1(C)OC(=O)C(=Cc2ccc(-c3ccc(Cl)c(C(=O)O)c3)o2)C(=O)O1 (stereo not drawn)	IMP-1 inhibitor 29
Cc1cc(C)c2nc(-c3cccc(Cl)c3)c(C)c(C(=O)N3CCOCC3)c2c1	none
CCCCN1C(=O)CC2CCOC21C (stereo not drawn)	none (no result: PABP FP inh, IMP-1 inhibitor, eIF4H inh, VIM-2 inh)
Cc1ccc2c(c1)=N/C(=N\c1[nH]c(O)c3ccccc13)N=2	none (no result: PABP FP inh, IMP-1 inhibitor, eIF4H inh, VIM-2 inh)
NNc1nnc2c3cc(F)ccc3n(CCc3ccccc3)c2n1	none
N#Cc1c(NC(=O)C2CC(c3ccccc3Cl)=NO2)sc2c1CCC2 (stereo not drawn)	none
Cc1c(OCc2nn[nH]n2)ccc2c3c(c(=O)oc12)CCCC3	VIM-2 inh 7.8
CCc1cc(=O)oc2cc(C)cc(OC(C)C(=O)NCCCN3CCCC3=O)c12 (stereo not drawn)	none
Cc1cc(C(=O)COC(=O)C2=NNC(=O)CC2)c(C)n1-c1ccc(OC(F)F)cc1	none
OCCN(CCO)c1nc(N2CCCCC2)c2nc(N(CCO)CCO)nc(N3CCCCC3)c2n1	IMP-1 inhibitor 12, eIF4H inh inconclusive
FC(F)(F)c1cccc(NC(=S)NNC(=S)NCc2ccccc2)c1	PABP1 MLLE inh 41
O=C(OC1CCCCC1)c1ccc2c(c1)C1C=CCC1C(C(=O)O)N2 (stereo not drawn)	PABP FP inh active, eIF4H inh 93 (no result: PABP1 MLLE inh)
Cc1c(Cl)cnc(NC(=O)COC(=O)c2ccncc2)c1Cl	none (no result: PABP FP inh, IMP-1 inhibitor, eIF4H inh, VIM-2 inh)
O=C(CSc1ccc(Cl)cc1)c1ccco1	PABP FP inh active, eIF4H inh 87
CCOC(=O)CC(NS(=O)(=O)c1ccc(OC)c(OC)c1)c1cccc([N+](=O)[O-])c1 (stereo not drawn)	none
O=C(Cn1cc(C(=O)COc2ccccc2)c2ccccc21)NCc1ccco1	eIF4H inh 36
c1ccc2c(c1)nc1n2C2(N3CCOCC3)CCCC2C1N1CCOCC1 (stereo not drawn)	PABP FP inh active, eIF4H inh 56.8 (no result: IMP-1 inhibitor, VIM-2 inh)
Cc1ccc(NC2CCCN(C(=O)C3CCCCC3)C2)cc1C (stereo not drawn)	none
O=C(C/C=N\OCc1c(Cl)cccc1Cl)Oc1ccc(Cl)cc1Cl	IMP-1 inhibitor 12
COc1ccc(NC(=O)COc2coc(CN3CCN(c4ccccc4)CC3)cc2=O)cc1	none (no result: PABP FP inh, IMP-1 inhibitor, eIF4H inh, VIM-2 inh)
Cc1ccc(Nc2nnc(SCC(=O)c3c(N)n(C4CC4)c(=O)[nH]c3=O)s2)cc1C	none (no result: PABP FP inh, IMP-1 inhibitor, eIF4H inh, VIM-2 inh)
C=CCn1c(-c2sccc2C)n[nH]c1=S	VIM-2 inh 8.8
Cc1ccsc1/C=N/NC(=O)C1CC(=O)N(c2ccccc2)C1 (stereo not drawn)	none
CC(C)=CC(=O)N1CCC(Oc2cccc(C(=O)NCc3ccccn3)c2)CC1	none (no result: PABP FP inh, IMP-1 inhibitor, eIF4H inh, VIM-2 inh)
O=C(CCN1CCOCC1)NNC(=S)NC(=O)c1ccccc1	PABP1 MLLE inh 38
CC(C)Cn1c(=O)c2sccc2n2c(CCCC(=O)N3CCC(N4CCCCC4)CC3)nnc12	VIM-2 inh 7.7
Cc1cc(C(=O)CSc2nnc(N)s2)c(C)n1Cc1ccco1	none
COc1nccnc1NS(=O)(=O)c1ccc(NC(=S)NC(=O)c2cccc(F)c2)cc1	none
N=c1c(S(=O)(=O)c2ccccc2)cc2c(=O)n3ccccc3nc2n1CCCN1CCOCC1	VIM-2 inh 9.2
COc1ccc(F)cc1S(=O)(=O)n1nc(C)cc1C	none
Cc1cc(Br)cc(Br)c1OCC(=O)NNC(=O)Nc1ccccc1	none (no result: PABP FP inh, IMP-1 inhibitor, eIF4H inh, VIM-2 inh)
COc1ccc(Cn2c3ccc(OC)cc3c3nc4ccccc4nc32)cc1	eIF4H inh inconclusive
